ChEMBL document CHEMBL1156682, “Synthesis and antioxidant activity evaluation of new hexahydropyrimido[5,4-c]quinoline-2,5-diones and 2-thioxohexahydropyrimido[5,4-c]quinoline-5-ones obtained by Biginelli reaction in two steps” (Eur J Med Chem, 2008)

Legend:
Assay type in all cases: functional
[1] = test system: Radical scavenging activity; test: Antioxidant activity assessed as DPPH radical scavenging activity at 250 uM/L after 2 hrs
Outline: (§1)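 DPPH radical scavenging read as absorbance at 517 nm. %RSA = [(A_DPPH − A_S)/A_DPPH] × 100, where A_S is absorbance with compound added at a given level and A_DPPH is absorbance of DPPH solution alone. Mean of three independent samples per compound.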

[2] = test system: Radical scavenging activity; test: Antioxidant activity assessed as DPPH radical scavenging activity at 200 uM/L after 2 hrs; outline: as §1
[3] = test system: Radical scavenging activity; test: Antioxidant activity assessed as DPPH radical scavenging activity at 100 uM/L after 2 hrs; outline: as §1
[4] = Antioxidant activity assessed as hydroxyl radical scavenging activity at 50 uM/L after 2 hrs
Outline: (§2)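 Hydroxyl radical scavenging by benzoic acid hydroxylation, with OH· generated by Fenton reaction. Sample was mixed with phosphate buffer (pH 7.4, 0.1 mol), then H2O2 solution (10 mmol) was added, and the mixture was incubated at 37 °C for 2 h. Fluorescence of the hydroxylated benzoic acid was read at excitation 305 nm, emission 407 nm.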

[5] = test system: Radical scavenging activity; test: Antioxidant activity assessed as DPPH radical scavenging activity at 150 uM/L after 2 hrs; outline: as §1
[6] = test system: Radical scavenging activity; test: Antioxidant activity assessed as DPPH radical scavenging activity at 50 uM/L after 2 hrs; outline: as §1
[7] = Antioxidant activity assessed as hydroxyl radical scavenging activity at 200 uM/L after 2 hrs; outline: as §2
[8] = Antioxidant activity assessed as hydroxyl radical scavenging activity at 100 uM/L after 2 hrs; outline: as §2
[9] = Antioxidant activity assessed as hydroxyl radical scavenging activity at 20 uM/L after 2 hrs; outline: as §2
[10] = Antioxidant activity assessed as hydroxyl radical scavenging activity at 150 uM/L after 2 hrs; outline: as §2

Row | SMILES | Activity [1] | Activity [2] | Activity [3] | Activity [4] | Activity [5] | Activity [6] | Activity [7] | Activity [8] | Activity [9] | Activity [10]
1 | CC1=C2C(=O)Nc3cccc(Cl)c3C2NC(=O)N1C (stereo not given) | 7.6% | 5.4% | 2.1% | 72.8% | 5% | 1.5% | 83.3% | 80.9% | 67.1% | 83.2%
2 | CC1=C2C(=O)Nc3cccc(F)c3C2NC(=S)N1C (stereo not given) | 25.4% | 17.4% | 8.6% | 78.8% | 12.4% | 3.3% | 83.3% | 80.2% | 70.6% | 81.5%
3 | CC1=C2C(=O)Nc3cc(Cl)ccc3C2NC(=S)N1C (stereo not given) | 30.6% | 23.8% | 11.2% | 76.5% | 17.8% | 9.5% | 90.2% | 87.5% | 68.7% | 88.5%
4 | CC1=C2C(=O)Nc3ccccc3C2NC(=S)N1C (stereo not given) | 26.2% | 17.9% | 8.2% | 69.4% | 14.1% | 4% | 88.2% | 77.2% | 56.3% | 82.3%
5 | CC1=C2C(=O)Nc3ccccc3C2NC(=O)N1C (stereo not given) | 12% | 9.8% | 6.6% | 71.8% | 9.1% | 2.5% | 89.7% | 80.8% | 58.4% | 83.7%
6 | CCN1C(=O)NC2C(=C1C)C(=O)Nc1c(Cl)cccc12 (stereo not given) | 11.8% | 8.1% | 2.3% | 74.1% | 4.3% | 1.9% | 86.7% | 80.6% | 63.8% | 84.4%
7 | CC1=C2C(=O)Nc3c(Cl)cccc3C2NC(=O)N1C (stereo not given) | 17.4% | 16.2% | 5.4% | 77.3% | 10.2% | 3.1% | 89.2% | 82.9% | 66% | 87.3%
8 | CCN1C(=O)NC2C(=C1C)C(=O)Nc1cccc(F)c12 (stereo not given) | 9.8% | 8.7% | 4.6% | 58.4% | 6% | 3% | 83.1% | 72.4% | 12.5% | 80.2%
9 | CC1=C2C(=O)Nc3cccc(Cl)c3C2NC(=S)N1C (stereo not given) | 24.9% | 15.3% | 8.2% | 82.7% | 9.5% | 7.7% | 92.3% | 87.4% | 68% | 89.8%
10 | CCN1C(=O)NC2C(=C1C)C(=O)Nc1ccccc12 (stereo not given) | 10.5% | 9.1% | 4.8% | 70.9% | 6.7% | 3.4% | 89.1% | 81.1% | 58.1% | 86.5%
